Measured values from the RNAGym collection of RNA variant scans (doi:10.1126/science.aae0568).
Variants at the floor of the assay were thinned out.

B1: tRNA (parent)
chain: GUUCCGUUGGCGUAAUGGUAACGCGUCUCCCUCCUAAGGAGAAGACUGCGGGUUCGAGUCCCGUACGGAACG

Variants of: B1
Assay: yeast fitness relative to wild type (ratio to wild type); higher = fitter; tRNA-Arg(CCU), competitive growth, 37 C, YPD
Method in brief: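 Genotype frequency changes were the basis for Darwinian fitness relative to wild type. The frequencies came from 100-nucleotide paired-end sequencing of gene amplicons from the start population and each end population of pooled yeast strains with tRNA-Arg(CCU) gene variants at the native locus. Competition ran in YPD at 37°C for 24 hours in six replicates, genotypes needed ≥ 100 starting reads, and estimates < 0.5 were set to 0.5.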
GUUCCGUUGGCGUAAUGGUAACGCGUCUCCCUCCUAAGGAGAAGACUGCGGGUUCGACUCACGUACGGUACG [G58C C61A A69U] showed a yeast fitness of 0.55.
GUUCCGUUGGCGUAAUGGUAACGCGUCUCCCUCCUAAGGAGAAGACUGCGGGUUCGAGUCGCCUACGAAACG [C61G G63C G68A] gave a yeast fitness of no more than 0.5.
For GUUCCGUUGGCGUAAUGGUAACGCGUCUCCCUCCUAAGGAGAAGACUGCGGGUUCGCGUCCCGUACGGAACG [A57C], the yeast fitness was 0.62.
Work on GUUCCGUUGGCGUAAUGGUAACGCGUCUCCCUCCUAAGGAGAAGACUGCGGGUUCGGGUCCCGUACGGAACG [A57G] yielded a yeast fitness of 0.998.
In the case of GUUCCGUUGGCGUAAUGGUAACGCGUCUCCCUCCUAAGGAGAAGACUGCGGGUUCGUGUCCCGUACGGAACG [A57U], the yeast fitness is reported as 0.731.
GUUCCGUUGGCGUAAUGGUAACGCGUCUCCCUCCUAAGGAGAAGACUGCGGGUUCGAGGCCCCUACGGAACG [U59G G63C] showed a yeast fitness of 0.639.
GUUCCGUUGGCGUAAUGGUAACGCGUCUCCCUCCUAAGGAGAAGACUGCGGGUUCGAGUACCGUACCGAACG [C60A G67C] showed a yeast fitness of 0.654.
GUUCCGUUGGCGUAAUGGUAACGCGUCUCCCUCCUAAGGAGAAGACUGCGGGUUCGACUCCGGUACGGAACG [G58C C62G] showed a yeast fitness of 0.755.
Work on GUUCCGUUGGCGUAAUGGUAACGCGUCUCCCUCCUAAGGAGAAGACUGCGGGUUCGAGUGCCGUACAGAACG [C60G G67A] yielded a yeast fitness of 0.584.
Variant GUUCCGUUGGCGUAAUGGUAACGCGUCUCCCUCCUAAGGAGAAGACUGCGGGUUCGCGUACCGUACGGAACG [A57C C60A] has a yeast fitness of no more than 0.5.
For GUUCCGUUGGCGUAAUGGUAACGCGUCUCCCUCCUAAGGAGAAGACUGCGGGUUCGAGACCCGUAAGGAACG [U59A C66A], the yeast fitness was 0.63.
GUUCCGUUGGCGUAAUGGUAACGCGUCUCCCUCCUAAGGAGAAGACUGCGGGUUCGAGUACCGUACGCAACG [C60A G68C] showed a yeast fitness of 0.734.
With GUUCCGUUGGCGUAAUGGUAACGCGUCUCCCUCCUAAGGAGAAGACUGCGGGUUCGAGUACCGAACGGAACG [C60A U64A] the yeast fitness was 0.561.
GUUCCGUUGGCGUAAUGGUAACGCGUCUCCCUCCUAAGGAGAAGACUGCGGGUUCGUGUCCCGUGCGGAACG [A57U A65G] gave a yeast fitness of 0.753.
For GUUCCGUUGGCGUAAUGGUAACGCGUCUCCCUCCUAAGGAGAAGACUGCGGGUUCGACUCCCGUAUGGAACG [G58C C66U], the yeast fitness was 0.982.
In the case of GUUCCGUUGGCGUAAUGGUAACGCGUCUCCCUCCUAAGGAGAAGACUGCGGGUUCGAGUCACGUACCGAACG [C61A G67C], the yeast fitness is reported as 0.664.
GUUCCGUUGGCGUAAUGGUAACGCGUCUCCCUCCUAAGGAGAAGACUGCGGGUUCGUGUCCCGUACGGGACG [A57U A69G] gave a yeast fitness of 0.665.
In the case of GUUCCGUUGGCGUAAUGGUAACGCGUCUCCCUCCUAAGGAGAAGACUGCGGGUUCGGGUUCCGUACGCAACG [A57G C60U G68C], the yeast fitness is reported as 0.527.
GUUCCGUUGGCGUAAUGGUAACGCGUCUCCCUCCUAAGGAGAAGACUGCGGGUUCGAGUACCGUACGGGACG [C60A A69G] gave a yeast fitness of 0.56.
In the case of GUUCCGUUGGCGUAAUGGUAACGCGUCUCCCUCCUAAGGAGAAGACUGCGGGUUCGAGUCGCGUAGGGAACG [C61G C66G], the yeast fitness is reported as 0.625.
In the case of GUUCCGUUGGCGUAAUGGUAACGCGUCUCCCUCCUAAGGAGAAGACUGCGGGUUCGACUCCCAUACGGAACG [G58C G63A], the yeast fitness is reported as 0.873.
Variant GUUCCGUUGGCGUAAUGGUAACGCGUCUCCCUCCUAAGGAGAAGACUGCGGGUUCGAAUCCCGUAUUGAACG [G58A C66U G67U] has a yeast fitness of 0.543.
In the case of GUUCCGUUGGCGUAAUGGUAACGCGUCUCCCUCCUAAGGAGAAGACUGCGGGUUCGAGUCGUGUACGGAACG [C61G C62U], the yeast fitness is reported as 0.613.
GUUCCGUUGGCGUAAUGGUAACGCGUCUCCCUCCUAAGGAGAAGACUGCGGGUUCGCGUCGCGUACGGCACG [A57C C61G A69C] showed a yeast fitness of no more than 0.5.
Work on GUUCCGUUGGCGUAAUGGUAACGCGUCUCCCUCCUAAGGAGAAGACUGCGGGUUCGAAUCCCGUACGGAUCG [G58A A70U] yielded a yeast fitness of 0.955.
With GUUCCGUUGGCGUAAUGGUAACGCGUCUCCCUCCUAAGGAGAAGACUGCGGGUUCGACUCCCGUACCGAACG [G58C G67C] the yeast fitness was 1.17.
For GUUCCGUUGGCGUAAUGGUAACGCGUCUCCCUCCUAAGGAGAAGACUGCGGGUUCGACUCCCGUACAGAACG [G58C G67A], the yeast fitness was 0.807.
For GUUCCGUUGGCGUAAUGGUAACGCGUCUCCCUCCUAAGGAGAAGACUGCGGGUUCGAGUGCCGUAGGGACCG [C60G C66G A70C], the yeast fitness was no more than 0.5.
GUUCCGUUGGCGUAAUGGUAACGCGUCUCCCUCCUAAGGAGAAGACUGCGGGUUCGCGUCCCGGACGGAACG [A57C U64G] showed a yeast fitness of 0.512.
For GUUCCGUUGGCGUAAUGGUAACGCGUCUCCCUCCUAAGGAGAAGACUGCGGGUUCGAGUCGCGUACGGUACG [C61G A69U], the yeast fitness was 0.635.
GUUCCGUUGGCGUAAUGGUAACGCGUCUCCCUCCUAAGGAGAAGACUGCGGGUUCGAGGGCCGUACGGAACG [U59G C60G] gave a yeast fitness of 0.638.
Work on GUUCCGUUGGCGUAAUGGUAACGCGUCUCCCUCCUAAGGAGAAGACUGCGGGUUCGAGGUCCGUACGGAACG [U59G C60U] yielded a yeast fitness of 0.63.
Variant GUUCCGUUGGCGUAAUGGUAACGCGUCUCCCUCCUAAGGAGAAGACUGCGGGUUCGAGACCCAUACGGAACG [U59A G63A] has a yeast fitness of 0.872.
Variant GUUCCGUUGGCGUAAUGGUAACGCGUCUCCCUCCUAAGGAGAAGACUGCGGGUUCGAGUUCCGUACGGGACG [C60U A69G] has a yeast fitness of 0.572.
In the case of GUUCCGUUGGCGUAAUGGUAACGCGUCUCCCUCCUAAGGAGAAGACUGCGGGUUCGAGUUCCGUACGGCACG [C60U A69C], the yeast fitness is reported as 0.713.
Work on GUUCCGUUGGCGUAAUGGUAACGCGUCUCCCUCCUAAGGAGAAGACUGCGGGUUCGUGACCCGUCCGGAACG [A57U U59A A65C] yielded a yeast fitness of no more than 0.5.
With GUUCCGUUGGCGUAAUGGUAACGCGUCUCCCUCCUAAGGAGAAGACUGCGGGUUCGCGUCCCGUACCGAACG [A57C G67C] the yeast fitness was 0.707.
Work on GUUCCGUUGGCGUAAUGGUAACGCGUCUCCCUCCUAAGGAGAAGACUGCGGGUUCGGGCCCCGUACGGUACG [A57G U59C A69U] yielded a yeast fitness of 0.748.
